An excerpt weighted towards active compounds, which were near 2.3% of everything screened.
TRPC6 activator – activators of mouse TRPC6 channel | Q61143 | HEK293-TRPC6 membrane potential dye fluorescence; active compounds read high | B-score at 10 µM | 0.13% of 310,000 active;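 active means B-score of the integrated fluorescence ratio above library mean plus 3 SD, and starting fluorescence ratio within library mean plus 5 SD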;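 further: higher score means more depolarization so channel activation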
TRPC4 PAM – allosteric potentiators of mouse TRPC4 channel; HEK293 TRPC4beta/mu-opioid, DAMGO EC20, Fluo-4 Ca2+ flux; active compounds read high; B-score at 10 µM; 0.42% of 310,000 active; AID 2227;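 active means B-score of calcium response area above 5 SD of library B-scores, with initial fluorescence ratio within 5 SD of library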;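 further: B-score of integrated fluorescence ratio over time as area under calcium response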
Target sequence (Q9QUQ5 whole entry, looked up): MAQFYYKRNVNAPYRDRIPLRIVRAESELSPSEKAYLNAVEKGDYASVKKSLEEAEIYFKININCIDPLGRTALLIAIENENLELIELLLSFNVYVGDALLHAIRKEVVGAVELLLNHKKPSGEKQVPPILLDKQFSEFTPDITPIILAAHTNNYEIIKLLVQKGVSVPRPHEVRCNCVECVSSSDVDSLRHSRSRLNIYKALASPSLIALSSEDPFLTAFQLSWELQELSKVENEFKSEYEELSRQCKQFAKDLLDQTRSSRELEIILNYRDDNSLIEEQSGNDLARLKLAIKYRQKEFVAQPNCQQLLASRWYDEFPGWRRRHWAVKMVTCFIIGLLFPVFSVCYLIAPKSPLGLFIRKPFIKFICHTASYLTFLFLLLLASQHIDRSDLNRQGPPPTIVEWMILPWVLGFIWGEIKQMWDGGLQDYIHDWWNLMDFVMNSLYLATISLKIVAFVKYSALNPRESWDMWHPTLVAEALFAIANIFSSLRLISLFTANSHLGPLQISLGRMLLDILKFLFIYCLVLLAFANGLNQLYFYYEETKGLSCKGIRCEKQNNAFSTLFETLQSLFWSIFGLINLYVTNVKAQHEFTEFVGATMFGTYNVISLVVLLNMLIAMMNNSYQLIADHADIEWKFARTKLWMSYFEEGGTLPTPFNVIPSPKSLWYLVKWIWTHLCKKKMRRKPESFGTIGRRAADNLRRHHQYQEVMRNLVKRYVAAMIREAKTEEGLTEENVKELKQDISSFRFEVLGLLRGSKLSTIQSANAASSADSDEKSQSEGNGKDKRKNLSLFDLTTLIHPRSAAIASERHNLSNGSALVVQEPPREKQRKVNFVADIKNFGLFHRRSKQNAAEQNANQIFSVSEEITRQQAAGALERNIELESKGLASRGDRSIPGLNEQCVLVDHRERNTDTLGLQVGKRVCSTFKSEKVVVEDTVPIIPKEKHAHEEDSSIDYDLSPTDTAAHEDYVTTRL
TRPC4 inh – inhibitors of mouse TRPC4 channel. Q9QUQ5. HEK293 TRPC4beta/mu-opioid, DAMGO-evoked Fluo4 calcium flux; active compounds read low. B-score at 10 µM. 0.39% of 300,000 active;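 active means B-score over 3 SD under the library average, no early fluorescence shift, positive overall ratio signal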
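material = TRPC4beta/mu-opioid receptor HEK293 cell line | probe or stimulus = sequential submaximal and maximal DAMGO stimulation | compound dosing = one concentration per compound | measured by = Fluo4 Ca2+ flux fluorescence | evaluation = integrated fluorescence ratio relative to baseline, converted to per-well B score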
TRPC4 agonist – TRPC4 (mouse) channel activation; Q9QUQ5; HEK293 TRPC4beta/mu-opioid, Fluo4 calcium fluorescence; active compounds read high; B-score at 10 µM; 0.49% of 310,000 active; AID 2237;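 active means B-score above 5 SD of library B-scores, and initial fluorescence ratio not above library mean plus 5 SD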;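 further: positive B-score marks a calcium rise read as TRPC4 activation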
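Assay system: HEK293 stable line with TRPC4beta plus mu-opioid receptor; schedule: 45 min room-temperature Fluo4 loading, 110 s read; technique: kinetic Fluo4 calcium fluorescence; evaluation: integrated baseline-normalised fluorescence ratio, converted to per-well B score; controls: buffer (low) and maximal DAMGO (high)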
TRPC6 inh – blocks the mouse TRPC6 cation channel | Q61143 | HEK293-TRPC6, membrane potential dye, ACh-evoked depolarization; active compounds read low | B-score at 10 µM | 1.1% of 310,000 active | AID 2553;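 active means B-score under library mean minus 3 SD, initial fluorescence not abnormally high, positive integrated signal ratio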;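 further: B-score derived from integrated fluorescence ratio over the kinetic read; more negative B-score means stronger inhibition of depolarization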
TRPC4 sel inh 2 – second check of whether TRPC6 inhibitors also affect mouse TRPC4. 42% of 920 active. shares compounds with TRPC6 inh. inhibition, % at 10 µM. HEK293 TRPC4/MOR, membrane potential dye fluorescence; channel activated by saturating DAMGO dose;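 active means compounds whose fluorescence signal differed from control wells by over 3 SD, either direction, in both duplicate plates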
TRPC4 spec – selectivity of TRPC6 inhibitors: effect on mouse TRPC4 | shares compounds with TRPC6 inh | HEK293 TRPC4/mu-opioid, membrane potential fluorescence | activity change, negative = inhibition, % at 10 µM | 61% of 920 active;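 active means rise or fall in signal beyond 3 SD of buffer-only wells in both replicate plates, either sign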;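 further: integrated kinetic ratio of fluorescence range over baseline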
HEK293 MPD ctr 2-1 – second counter-screen for TRPC6 inhibitors: parental HEK293 cells; 31% of 920 active; signal change vs control, % at 10 µM; parental HEK293 membrane potential dye fluorescence; maximal acetylcholine challenge after compound addition; shares compounds with TRPC6 inh; AID 2779;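 active means membrane potential signal moving either way by over 3 SD of the maximum-effect control, in both duplicate plates, meaning non-specific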
HEK293 MPD ctr-1 – counter-screen for TRPC6 inhibitors: effect in parental HEK293 cells; shares compounds with TRPC6 inh; parental HEK293 membrane potential dye fluorescence; membrane potential signal change, % at 10 µM; 60% of 920 active; AID 2780;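 active means membrane potential signal shifting up or down by more than 3 SD of buffer-only wells, on both duplicate plates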
HEK293 MPD ctr-2 – counter-screen for TRPC6 modulators: effect in parental HEK293 cells. 51% of 2,400 active. membrane potential dye fluorescence. membrane potential signal change, % at 10 µM. shares compounds with TRPC6 inh;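 active means membrane potential signal moves up or down beyond 5 SD from buffer-only wells, on both duplicate plates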
HEK293 MPD ctr 2-2 – second check of TRPC6 modulator effects in parental HEK293 cells | membrane potential dye fluorescence; after compound, maximal acetylcholine stimulation | inhibition, % at 10 µM | shares compounds with TRPC6 inh | 14% of 2,400 active;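 active means membrane potential signal drops by more than 5 SD from the mean control signal, in both duplicate plates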;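 further: plate controls were acetylcholine ECmax control wells for no effect and buffer only wells for full effect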
TRPC4/MOR mod – selectivity of TRPC6 modulators against mouse TRPC4; shares compounds with TRPC6 inh; HEK293 TRPC4/mu-opioid, membrane potential fluorescence; percent change from control (negative = decrease, positive = increase), % at 10 µM; 69% of 2,400 active; AID 488927;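 active means membrane potential signal moved up or down beyond 5 SD of buffer control wells, in both duplicate plates, actives on both sides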;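 further: plate controls were assay buffer wells for no effect and DAMGO maximal-effect wells for full effect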
TRPC4/MOR inh 2 – second selectivity test of TRPC6 modulators against mouse TRPC4; 55% of 2,400 active; shares compounds with TRPC6 inh; HEK293 TRPC4/mu-opioid, membrane potential dye fluorescence; stimulated with maximal-effect DAMGO; AID 488928; inhibition, % at 10 µM;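 active means drop in membrane potential signal beyond 5 SD of the control wells in both duplicate plates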;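 further: TRPC4 counter screen for TRPC6 hits run under conditions tuned for TRPC6 not TRPC4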
TRPC6 inh conf – confirmation of mouse TRPC6 inhibitors. shares compounds with TRPC6 inh. AID 488960. inhibition, % at 10 µM. HEK293-TRPC6, membrane potential dye, ACh-evoked depolarization. 43% of 3,300 active;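 active means fluorescence ratio falls more than 5 SD below the full-stimulation control mean, in both duplicate runs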;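 further: integrated fluorescence ratio of peak minus minimum over baseline after agonist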
TRPC6 act confirm – confirmation of mouse TRPC6 activators; shares compounds with TRPC6 inh; HEK293-TRPC6 membrane potential dye fluorescence, FDSS; activation, % at 10 µM; 11% of 2,800 active; AID 488961;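 active means ratio signal rise beyond 5 SD above unstimulated control wells' mean, seen in both duplicate runs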;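 further: plate controls were buffer EC0 wells for no effect and acetylcholine ECmax response for full effect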
An asterisk follows results filed as active; i = inactive; · = no result given.

SMILES	TRPC6 activator	TRPC4 PAM	TRPC4 inh	TRPC4 agonist	TRPC6 inh	HEK293 MPD ctr-2	HEK293 MPD ctr 2-2	TRPC4/MOR mod	TRPC4/MOR inh 2	TRPC6 inh conf	TRPC6 act confirm	others
Cc1ccc(-c2nc(C(=O)NCCCN(C)C)cc3c2[nH]c2ccccc23)cc1	i	i	i	i	-9.8*	·	·	·	·	78%*	i	TRPC4 sel inh 2=30%*;TRPC4 spec=-21%*;HEK293 MPD ctr 2-1=30%*;HEK293 MPD ctr-1=-255%*
COc1ccc(Cl)cc1C(=O)CSc1nc(N)cc(N)n1	13*	i	i	i	-8.5*	i	i	i	i	72%*	173%*
CCN(CC)CCNC(=O)c1ccc(CS(=O)(=O)c2ccccc2C)o1	i	i	i	i	i	·	·	·	·	·	·
Cc1ccc(S(=O)(=O)NCc2ccccc2)cc1C(=O)NCC(C)(C)N1CCOCC1	i	i	i	i	i	·	·	·	·	·	·
Cc1ccc(NC(=O)CN(C)C(=O)Cc2c(Cl)cccc2Cl)cc1	i	i	i	i	i	·	·	·	·	·	·
N=C1CCCN1CC(=O)c1ccc(Cl)cc1	i	i	i	i	-5.1*	i	i	i	i	i	i
Oc1ccc(C[C@H]2CNCCN2CC2(c3ccccc3)CC2)cc1	i	i	i	i	i	·	·	·	·	·	·
O=C(CN1CC[n+]2c(-c3ccccc3)csc21)c1ccc(Br)cc1	i	i	i	i	i	·	·	·	·	·	·
O=C(N/N=C/c1cccc([N+](=O)[O-])c1)c1cc[n+](CCO)cc1	i	i	i	i	-5.7*	-88%*	i	-22%*	i	i	i
Cn1cc(/C=C(\NC(=O)c2ccccc2Cl)C(=O)NCCCn2ccnc2)c2ccccc21	i	i	i	i	i	·	·	·	·	·	·
N#CC(C#N)=C/C=C(\Nc1ccc(Cl)cc1)c1ccc(Cl)cc1	i	i	i	i	-5.2*	i	i	i	38%*	i	i
CCN1CCCc2cc(CN(CCN3CCOCC3)C(=O)Nc3ccc(C)c(C)c3)ccc21	i	i	i	i	-5*	i	i	i	41%*	i	i
Fc1ccc(Nc2nnc(C(F)(F)F)s2)cc1Cl	i	i	i	i	-8.8*	·	·	·	·	61%*	i	TRPC4 sel inh 2=i;TRPC4 spec=i;HEK293 MPD ctr 2-1=i;HEK293 MPD ctr-1=i
Cc1nnc(SCCn2c(N3CCN(Cc4ccccc4)CC3)nc3c2c(=O)[nH]c(=O)n3C)s1	i	i	i	i	-7.8*	-278%*	i	-44%*	i	i	i
CCOC(=O)N1CCC(C(=O)NNC(=O)c2ccc(Cl)cc2Cl)CC1	i	i	i	i	i	·	·	·	·	·	·
O=C(C[n+]1cc(-c2ccccc2)n2c1CCC2)c1cccs1	i	i	i	i	i	·	·	·	·	·	·
Nc1c2c(nc3ccccc13)N(c1ccccc1)CC2	i	i	-6*	i	-8*	-130%*	i	-40%*	85%*	48%*	i
C[N+](C)(C)CCOC(=O)C1(c2ccccc2)CCCC1	i	i	i	i	-8.5*	·	·	·	·	69%*	i	TRPC4 sel inh 2=i;TRPC4 spec=i;HEK293 MPD ctr 2-1=1.0%*;HEK293 MPD ctr-1=i
c1ccc(-c2cc3c(N4CCN(c5ccccc5)CC4)ncnc3s2)cc1	i	i	i	i	i	·	·	·	·	·	·
C=C(C)CCC(C)N1CCC(n2nccc2NC(=O)CCOc2ccccc2)CC1 (stereo unspecified)	i	i	i	i	i	·	·	·	·	·	·
Cn1cccc1CNC1CCCCC1	i	i	i	i	i	·	·	·	·	·	·
COc1ccc(C(C)=O)cc1COC(=O)C1CC(=O)N(Cc2ccccc2)C1 (stereo unspecified)	i	i	i	i	i	·	·	·	·	·	·
CN(C)C(=O)c1c2c(nc3ccccc13)-c1ccccc1CC2	i	i	i	i	-5.7*	i	i	i	i	i	i
N#CC1=C(N)S[C@@H](C(=O)c2ccc(F)cc2)[C@@H]1c1cccs1	i	i	i	i	-6.5*	i	i	i	i	i	i
CCOC(=O)c1[nH]c2ccc(F)cc2c1NC(=O)CN1CCN(C/C=C/c2ccccc2)CC1	i	i	i	i	-12*	·	·	·	·	88%*	i	TRPC4 sel inh 2=40%*;TRPC4 spec=-21%*;HEK293 MPD ctr 2-1=i;HEK293 MPD ctr-1=-246%*
O=C(/C=C/c1ccc(F)cc1)NCCCn1ccnc1	i	i	i	i	i	·	·	·	·	·	·
CCN1CCN(CC(=O)N2c3ccccc3Sc3ccccc32)CC1	i	i	i	i	i	·	·	·	·	·	·
CN(C)CCCN(C(=O)c1cccs1)c1nc2cc3c(cc2s1)OCO3	i	i	-8*	i	-9.7*	i	i	-19%*	64%*	42%*	i

High-throughput results as filed in PubChem BioAssay.
